Article PMC2191018 (The Journal of Experimental Medicine, 1993)
Like-named read-outs stand apart in the source and are kept apart here.

Tests used:
[1] = molecular target: Kd molecule; settings: cited from earlier work
[2] = tested on: TCR of biotin-YIPSAEK(IASA)I-specific CTL clones; settings: different cell types; cited from earlier work
[3] = tested on: N9 TCR / Kd molecule; test: Inhibition of N9 TCR photoaffinity labeling by competitor peptides and mAbs; type: binding, mouse; settings: competitor peptide at 300-fold molar excess; N9 cells; SDS-PAGE 10%, nonreducing
[4] = tested on: CTL clone N9; test: 51Cr-release CTL recognition assay, clone N9; type: cell-based, mouse
Procedure, shortened: (§1)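 Test peptide derivatives were titrated in threefold dilutions on P815 target cells in a 51Cr-release assay at an E/T ratio of 3:1, run 4 h at 37°C. Specific lysis = 100 × (experimental − spontaneous)/(total − spontaneous). Relative antigenic activity = concentration of the reference photoprobe giving 50% maximal lysis divided by that of the variant.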

[5] = tested on: TCR of biotin-YIPSAEK(IASA)I-specific CTL clones; test: TCR photoaffinity labeling on living CTL clones; type: binding, mouse; settings: for TCR photoaffinity labeling: 4-5 h 37 C, UV 312 nm 5 min, TCR immunoprecipitated, SDS-PAGE
Procedure, shortened: (§2)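 Live CTL clone cells were washed into DMEM with 0.5% FCS and 10 mM Hepes. They were incubated with biotinylated 125I-IASA photoprobe (~2,000 Ci/mmol) plus human β2m, 4-5 h at 37°C in 5% CO2, then UV irradiated at 312 nm for 5 min at 4°C. Cells were lysed in 0.7% NP-40 with leupeptin, PMSF and iodoacetamide. Kd (mAb 20-8-4S) or TCR-α/β (H57-597) was immunoprecipitated and run on 10% reducing SDS-PAGE.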

[6] = tested on: biotin-YIPSAEK(IASA)I-specific CTL clones; test: CTL recognition of peptide derivatives, statements over several clones; type: cell-based, mouse
Procedure, shortened: as §1

[7] = molecular target: Kd molecule; settings: compared with isomeric IASA-YIPSAEK(biotin)I or the parent derivative; cited from earlier work
[8] = molecular target: Kd molecule; test: Kd photoaffinity labeling on CTL clones; type: binding, mouse; settings: UV irradiation, Kd immunoprecipitated, SDS-PAGE 10%, reducing
Procedure, shortened: as §2

For IASA-YIPSAEK(biotin)I, the Kd photoaffinity labeling [1] is given as “selectively labeled the Kd molecules” and the TCR photoaffinity labeling [2] is given as “failsto label”.

With YIPSAEKI [PbCS 253-260] the “effect on N9 TCR labeling by biotin-YIPSAEK(125IASA)I” value [3] was “abolished”.

In the case of “biotin-YIPSAEK (4-azido benzoic acid [ABA]I [biotin-YIPSAEK(ABA)I]”, the “efficiency of recognition relative to the original photoprobe” value ([4]; clone N9, versus biotin-YIPSAEK(IASA)I) is reported as “about 50 times”.

With biotin-YIPSAEK(125IASA)I the TCR photoaffinity labeling ([5]; clone N1) was “No significant TCR labeling”, the TCR photoaffinity labeling ([5]; clone N4) was “showed TCR photoaffinity labeling” and the TCR photoaffinity labeling ([5]; clone N9) was “showed TCR photoaffinity labeling”. The “photoaffinity-labeled TCR chain” value ([5]; clone N9, two-dimensional gel electrophoresis) was “labeled both chains”, the TCR photoaffinity labeling ([5]; clone N11) was “showed TCR photoaffinity labeling” and the TCR photoaffinity labeling ([5]; clone O1) was “No significant TCR labeling”. The TCR photoaffinity labeling ([5]; clone O7) was “No significant TCR labeling” and the TCR photoaffinity labeling ([5]; clone O11) was “No significant TCR labeling”.

For biotin-YIPSAEK(ASA)I, the “improvement of recognition on removal of the iodine from the IASA group” value ([6]; the other four clones, versus biotin-YIPSAEK(IASA)I) was 6-12 fold.

For biotin-YIPSAEK(BA)I, the “recognition by clone N9 compared with the original conjugate” value ([4]; clone N9, only clone among the eight to recognize this variant) was “as efficientlyas the original”.

For biotin-YIPSAEK(IASA)I, the Kd photoaffinity labeling [1] is given as “could not”, the “recognition by clone O8” value ([6]; additional clone 08, data not shown) is given as “recognized” and the “binding to Kd molecules” value [7] is given as “bound equally efficiently”.

For “lZSlASA-YIPSAEK(biotin)I [125IASA-YIPSAEK(biotin)I]”, the Kd photoaffinity labeling ([8]; clone N1) was “slightly reduced”, the Kd photoaffinity labeling ([8]; clone N4) was “efficient” and the Kd photoaffinity labeling ([8]; clone N6) was “efficient”. The Kd photoaffinity labeling ([8]; clone N9) was “efficient”, the Kd photoaffinity labeling ([8]; clone N11) was “slightly reduced” and the Kd photoaffinity labeling ([8]; clone O1) was “efficient”.
